Assay results from ChEMBL document CHEMBL4390656, “Shooting three inflammatory targets with a single bullet: Novel multi-targeting anti-inflammatory glitazones” (Eur J Med Chem, 2019).
Blank lines part the entries; values can stand above or below the compound they belong to. Active and inactive are the calls of the source. The rule behind the calls is not given here.

How the values were obtained:
THP-1 [1] = test: Inhibition of PMA-induced human THP1 monocytes differentiation in to macrophages assessed as macrophage metabolic activity preincubated for 6 hrs before PMA stimulation
[2] = biological target: T1, Prostaglandin G/H synthase 1 (Ovis aries, UniProt P05979); test: Inhibition of ovine COX1 catalytic activity using arachidonic acid as substrate pre-incubated for 10 mins followed by substrate addition and measured after 2 mins by ELISA method
T1 sequence (P05979 whole entry): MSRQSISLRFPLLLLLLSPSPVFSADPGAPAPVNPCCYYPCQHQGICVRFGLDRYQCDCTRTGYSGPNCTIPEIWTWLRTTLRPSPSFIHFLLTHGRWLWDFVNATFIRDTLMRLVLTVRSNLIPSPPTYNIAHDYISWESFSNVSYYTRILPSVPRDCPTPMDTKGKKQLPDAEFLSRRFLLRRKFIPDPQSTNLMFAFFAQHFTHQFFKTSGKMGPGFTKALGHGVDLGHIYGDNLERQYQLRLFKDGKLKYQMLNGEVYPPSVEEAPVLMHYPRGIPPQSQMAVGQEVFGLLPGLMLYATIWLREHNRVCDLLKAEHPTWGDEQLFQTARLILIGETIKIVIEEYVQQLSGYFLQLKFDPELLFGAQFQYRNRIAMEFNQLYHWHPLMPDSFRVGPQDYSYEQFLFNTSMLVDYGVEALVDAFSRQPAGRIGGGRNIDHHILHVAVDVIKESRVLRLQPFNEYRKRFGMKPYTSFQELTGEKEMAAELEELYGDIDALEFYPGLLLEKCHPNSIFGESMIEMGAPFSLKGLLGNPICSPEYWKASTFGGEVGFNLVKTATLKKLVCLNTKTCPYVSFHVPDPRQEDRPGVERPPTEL

Rattus norvegicus [3] = species: Rattus norvegicus; test: Antidiabetic activity in Wistar rat hemi-diaphragm at 2 mg assessed as increase in glucose uptake in absence of insulin by GOD/POD enzymatic method; format: functional, tissue-based
Method in brief: (§1)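 Wistar rats (150-250 g), fasted overnight, euthanized under ether; diaphragms removed and halved, each half weighed. Glucose in the working solution measured before and after incubation, and uptake taken as initial minus final content at 2 mg drug; expressed as mg/dl/45 min, mean ± SEM.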

[4] = Inhibition of soya bean 15-LOX by colorimetric lipoxygenase inhibitor screening assay kit method; design: species or system Glycine max
Method in brief: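 Soybean 15-LOX activity measured with a colorimetric lipoxygenase inhibitor screening kit per the kit instructions.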

Rattus norvegicus [5] = species: Rattus norvegicus; test: Antidiabetic activity in Wistar rat hemi-diaphragm at 2 mg assessed as increase in insulin-induced glucose uptake by GOD/POD enzymatic method; format: functional, tissue-based; method in brief: as §1
Rattus norvegicus [6] = test: Antiinflammatory activity in rat acute inflammation model assessed as inhibition of formalin-induced paw edema at 5 mg/kg, po measured after 4 hrs relative to control; format: functional
Method in brief: (§2)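 Adult female albino rats, 150-250 g, acclimatized 1 week. Compounds given orally at 5 mg/kg body weight; percentage edema inhibition measured after 4 h. Celecoxib and diclofenac sodium served as positive controls.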

THP-1 [7] = test: Inhibition of PMA-induced human THP1 monocytes differentiation in to macrophages assessed as macrophage metabolic activity up to 300 uM preincubated for 6 hrs before PMA stimulation; format: functional, cell-based
Method in brief: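 THP-1 cells grown in RPMI-1640 with 10% FBS and seeded at 2×10^5 cells/ml. Drug concentrations applied for 6 h before differentiation with PMA 25 ng/ml for 24 h; wells washed 3x with PBS. Attached cells quantified by MTS viability readout, with a no-PMA blank, normalized to DMSO-pretreated PMA cells. Viability at each drug concentration checked separately over 30 h.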

[8] = biological target: T2, Peroxisome proliferator-activated receptor gamma (Homo sapiens) (UniProt P37231); test: Transactivation of GAL4 DBD-fused human PPARgamma LBD expressed in HEK293 cells at 10 uM after 24 hrs by luciferase reporter gene assay relative to pioglitazone; format: cell-based
T2 sequence (whole entry): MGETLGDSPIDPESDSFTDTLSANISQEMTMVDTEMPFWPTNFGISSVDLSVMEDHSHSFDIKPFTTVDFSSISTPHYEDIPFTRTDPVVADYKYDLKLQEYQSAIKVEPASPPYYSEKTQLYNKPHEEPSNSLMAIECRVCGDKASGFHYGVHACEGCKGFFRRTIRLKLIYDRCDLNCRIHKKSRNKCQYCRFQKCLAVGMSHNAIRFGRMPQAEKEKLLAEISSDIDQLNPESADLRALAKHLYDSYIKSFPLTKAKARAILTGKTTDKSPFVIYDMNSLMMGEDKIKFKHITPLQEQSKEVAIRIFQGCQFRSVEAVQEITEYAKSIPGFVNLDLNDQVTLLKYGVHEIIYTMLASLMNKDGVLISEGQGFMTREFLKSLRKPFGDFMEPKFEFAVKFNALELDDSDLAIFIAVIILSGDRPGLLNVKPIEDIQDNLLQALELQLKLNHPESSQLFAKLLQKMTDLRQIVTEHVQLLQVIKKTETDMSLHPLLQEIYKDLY
Method in brief: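 HEK293(T) cells transiently co-transfected with a Gal4 DBD–human PPARγ LBD hybrid and a Gal4 UAS-driven Renilla luciferase reporter. […] Luciferase activity normalized to Renilla and expressed as fold induction over vehicle; triplicates, repeated at least three times.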

Rattus norvegicus [9] = test: Antiinflammatory activity in rat acute inflammation model assessed as inhibition of formalin-induced paw edema at 5 mg/kg, po measured after 4 hrs relative to celecoxib; format: functional; method in brief: as §2

Compound: O=C(O)Cc1ccccc1Nc1c(Cl)cccc1Cl [DICLOFENAC]
IC50 (THP-1 [1]): 143 µM

Compound: Cc1ccc(-c2cc(C(F)(F)F)nn2-c2ccc(S(N)(=O)=O)cc2)cc1 [CELECOXIB]
inhibition in vivo at 5 mg/kg (Rattus norvegicus [6]): 36.8%

Compound: CCc1ccc(CCOc2ccc(CC3SC(=O)NC3=O)cc2)nc1 (centres undefined)
inhibition (THP-1 [7]): inactive
Activity (Rattus norvegicus [3]): Active
Activity (Rattus norvegicus [5]): Active

Compound: O=C(O)Cc1ccccc1Nc1c(Cl)cccc1Cl [DICLOFENAC SODIUM]
inhibition in vivo at 5 mg/kg (Rattus norvegicus [9]): 205%
inhibition in vivo at 5 mg/kg (Rattus norvegicus [6]): 52.1%

Compound: CC(Cc1ccc(O)c(O)c1)C(C)Cc1ccc(O)c(O)c1 (centres undefined) [NORDIHYDROGUAIARETIC ACID]
IC50 [4]: 10.2 µM

Compound: O=c1c(O)c(-c2ccc(O)c(O)c2)oc2cc(O)cc(O)c12 [QUERCETIN]
IC50 [4]: 3.27 µM

More lines, main results first:

IC50 [2]: 13.6 µM
IC50 [4]: 4.97 µM
Compound: O=C1NC(=O)/C(=C/c2ccc(OCc3cn(CC(=O)c4ccc(Br)cc4)nn3)cc2)S1
Activity (Rattus norvegicus [3]): Active
Activity (Rattus norvegicus [5]): Active

Activity [8]: 25 to 45%
Compound: C#CCOc1ccc(/C=C2\SC(=S)NC2=O)cc1

Activity [8]: 25 to 45%
Compound: O=C1NC(=O)/C(=C/c2ccc(OCc3cn(-c4ccc(Br)cc4)nn3)cc2)S1

Activity [8]: 25 to 45%
Compound: COc1ccc(-n2cc(COc3ccc(/C=C4\SC(=O)NC4=O)cc3)nn2)cc1

Activity [8]: 25 to 45%
Compound: O=C1NC(=O)/C(=C/c2ccc(OCc3cn(Cc4ccc(Br)cc4)nn3)cc2)S1

IC50 [2]: 12.4 µM
IC50 [4]: 4.22 µM
Compound: O=C1NC(=S)S/C1=C\c1ccc(OCc2cn(CC(=O)c3ccc(Cl)cc3)nn2)cc1

IC50 [2]: 14.9 µM
IC50 [4]: 4.34 µM
Compound: O=C1NC(=S)S/C1=C\c1ccc(OCc2cn(CC(=O)c3ccc(Br)cc3)nn2)cc1
Activity (Rattus norvegicus [3]): Active
Activity (Rattus norvegicus [5]): Active

IC50 [2]: 10.9 µM
Compound: O=C1NC(=O)/C(=C/c2ccc(OCc3cn(CC(=O)c4ccc(Cl)cc4)nn3)cc2)S1
